# Laboratory results reported in ChEMBL document CHEMBL5512642, “Novel triterpenoid pyrones, phthalimides and phthalates are selectively cytotoxic in CCRF-CEM cancer cells - Synthesis, potency, and mitochondrial mechanism of action” (Eur J Med Chem, 2024).
# Calls of active or inactive are those of the source. No cut-off for these calls is given here.
# What was measured:
# CCRF-CEM [1] = assay: Cytotoxicity against human CCRF-CEM cells assessed as reduction in cell viability incubated for 72 hrs by MTS assay; type: functional, cell-based
# CEM-DNR = assay: Cytotoxicity against human CEM-DNR cells assessed as reduction in cell viability incubated for 72 hrs by MTS assay; type: functional, cell-based
# K562 = assay: Cytotoxicity against human K562 cells assessed as reduction in cell viability incubated for 72 hrs by MTS assay; type: functional, cell-based; conditions: K562, 72 h
# [2] = Cytotoxicity against human K562-Tax cells assessed as reduction in cell viability incubated for 72 hrs by MTS assay; type: functional, cell-based
# A549 = assay: Cytotoxicity against human A549 cells assessed as reduction in cell viability incubated for 72 hrs by MTS assay; type: functional, cell-based; conditions: A549, 72 h
# HCT-116 = assay: Cytotoxicity against human HCT-116 cells assessed as reduction in cell viability incubated for 72 hrs by MTS assay; type: functional, cell-based; conditions: HCT-116, 72 h
# HCT 116 TP53(-/-) = assay: Cytotoxicity against human HCT116-p53-null cells assessed as reduction in cell viability incubated for 72 hrs by MTS assay; type: functional, cell-based
# U2OS = assay: Cytotoxicity against human U2OS cells assessed as reduction in cell viability incubated for 72 hrs by MTS assay; type: functional, cell-based
# [3] = Cytotoxicity against human BJ cells assessed as reduction in cell viability incubated for 72 hrs by MTS assay; type: toxicity, cell-based
# [4] = Cytotoxicity against human MRC5 cells assessed as reduction in cell viability incubated for 72 hrs by MTS assay; type: toxicity, cell-based
# [5] = Stability in human plasma assessed as compound remaining measured 15 mins by RF-MS analysis; type: ADME, cell-free; conditions: read-out: Stability
# Outline: (§1)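 Compounds incubated in human plasma in vitro for up to 2 h. Percent remaining sampled at 15, 30, 60 and 120 min. Run in triplicate.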
# [6] = Stability in human plasma assessed as compound remaining measured 30 mins by RF-MS analysis; type: ADME, cell-free; conditions: read-out: Stability; outline: as §1
# [7] = Stability in human plasma assessed as compound remaining measured 60 mins by RF-MS analysis; type: ADME, cell-free; conditions: read-out: Stability; outline: as §1
# [8] = Stability in human plasma assessed as compound remaining measured 120 mins by RF-MS analysis; type: ADME, cell-free; conditions: read-out: Stability; outline: as §1
# [9] = Plasma protein binding in human assessed as fraction bound at 10 uM by rapid equilibrium dialysis based RF-MS analysis; type: ADME, cell-free; conditions: read-out: PPB (converted)
# Outline: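 Human plasma protein binding measured by equilibrium dialysis and reported as percent fraction bound. Run in triplicate.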
# [10] = Apparent permeability of the compound in MDCK-MDR1 cells at 10 uM incubated for 1 hr by RF-MS analysis; type: ADME, cell-based, Canis lupus familiaris; conditions: dog
# Outline: (§2)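 Caco-2 and MDCK-MDR1 monolayers; transport measured in both directions, apical→basolateral and basolateral→apical. Efflux ratio taken from the two directions; ER > 2 counted as active efflux. Compound recovery reported. Cell-based permeability runs done in duplicate.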
# [11] = Efflux ratio of apparent permeability across basolateral to apical side over apical to basolateral side in MDCK-MDR1 cells; type: ADME, cell-based, Canis lupus familiaris; conditions: dog; outline: as §2
# [12] = Apparent permeability of the compound across apical to basolateral side in MDCK-MDR1 cells assessed as compound recovery at 10 uM incubated for 1 hr by RF-MS analysis; type: ADME, cell-based, Canis lupus familiaris; conditions: dog, read-out: Activity; outline: as §2
# [13] = Metabolic stability in human liver microsomes assessed as compound remaining at measured at 15 mins in presence of NADPH by RF-MS analysis; type: ADME, Microsome; conditions: read-out: Stability
# Outline: (§3)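 Human liver microsomes with NADPH cofactor to assess phase I oxidation. Compound remaining sampled at 15, 30 and 60 min; intrinsic clearance derived and categorized. Run in triplicate.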
# [14] = Metabolic stability in human liver microsomes assessed as compound remaining at measured at 30 mins in presence of NADPH by RF-MS analysis; type: ADME, Microsome; conditions: read-out: Stability; outline: as §3
# [15] = Metabolic stability in human liver microsomes assessed as compound remaining at measured at 60 mins in presence of NADPH by RF-MS analysis; type: ADME, Microsome; conditions: read-out: Stability; outline: as §3
# [16] = Apparent permeability of the compound in human Caco-2 cells; type: ADME, cell-based; outline: as §2
# [17] = Efflux ratio of apparent permeability across basolateral to apical side over apical to basolateral side in human Caco-2 cells; type: ADME, cell-based; outline: as §2
# [18] = Apparent permeability of the compound across apical to basolateral side in human Caco-2 cells assessed as compound recovery; type: ADME, cell-based; conditions: read-out: Activity; outline: as §2
# CCRF-CEM [19] = assay: Induction of apoptosis in human CCRF-CEM cells assessed as viable cells at 1 time IC50 incubated for 24 hrs by Annexin V and propidium iodide staining based flow cytometry analysis (reference value: 98%); type: functional
# CCRF-CEM [20] = assay: Induction of apoptosis in human CCRF-CEM cells assessed as early apoptotic cells at 1 time IC50 incubated for 24 hrs by Annexin V and propidium iodide staining based flow cytometry analysis (reference value: 1.4%); type: functional
# CCRF-CEM [21] = assay: Induction of apoptosis in human CCRF-CEM cells assessed as late apoptotic cells at 1 time IC50 incubated for 24 hrs by Annexin V and propidium iodide staining based flow cytometry analysis (reference value: 0.5%); type: functional
# CCRF-CEM [22] = assay: Induction of apoptosis in human CCRF-CEM cells assessed as necrotic cells at 1 time IC50 incubated for 24 hrs by Annexin V and propidium iodide staining based flow cytometry analysis (reference value: 0.1%); type: functional
# CCRF-CEM [23] = assay: Induction of apoptosis in human CCRF-CEM cells assessed as viable cells at 5 time IC50 incubated for 24 hrs by Annexin V and propidium iodide staining based flow cytometry analysis (reference value: 98%); type: functional
# CCRF-CEM [24] = assay: Induction of apoptosis in human CCRF-CEM cells assessed as early apoptotic cells at 5 time IC50 incubated for 24 hrs by Annexin V and propidium iodide staining based flow cytometry analysis (reference value: 1.4%); type: functional
# CCRF-CEM [25] = assay: Induction of apoptosis in human CCRF-CEM cells assessed as late apoptotic cells at 5 time IC50 incubated for 24 hrs by Annexin V and propidium iodide staining based flow cytometry analysis (reference value: 0.5%); type: functional
# CCRF-CEM [26] = assay: Induction of apoptosis in human CCRF-CEM cells assessed as necrotic cells at 5 time IC50 incubated for 24 hrs by Annexin V and propidium iodide staining based flow cytometry analysis (reference value: 0.; type: functional
# CCRF-CEM [27] = assay: Antimitotic activity against human CCRF-CEM cells assessed as decrease in cell division at 5 times of IC50; type: functional, cell-based
# Outline: (§4)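 Mitotic fraction scored with the pH3 Ser10 marker and DNA synthesis with BrdU incorporation. For transcription, cells received a short BrU pulse after the 24 h pre-incubation. Read by flow cytometry against untreated cells.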
# CCRF-CEM [28] = assay: Antiproliferative activity against human CCRF-CEM cells assessed as reduction cell population at 1 time of IC50 by BrdU incorporation assay; type: functional, cell-based; outline: as §4
# CCRF-CEM [29] = assay: Induction of apoptosis in human CCRF-CEM cells assessed as reduction in Bcl-2 expression at 5 time of IC50 incubated for 24 hrs by Western blot analysis; type: functional, cell-based
# Outline: (§5)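 Lysate 20 µg protein per lane on SDS-PAGE, transferred to nitrocellulose, blocked in 5% BSA/TBS-Tween. Probed overnight at 4 °C with anti-caspase-3, Bcl-2, Bcl-XL, β-actin, then HRP secondary 1 h. ECL chemiluminescence detection.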
# CCRF-CEM [30] = assay: Induction of apoptosis in human CCRF-CEM cells assessed as reduction in Bcl-XL expression at 5 time of IC50 incubated for 24 hrs by Western blot analysis; type: functional, cell-based; outline: as §5
# CCRF-CEM [31] = assay: Antiproliferative activity against human CCRF-CEM cells assessed as inhibition of RNA synthesis at 5 time of IC50 by BrdU incorporation assay; type: functional, cell-based; conditions: in the assay text read “BrU incorporation assay” for “BrdU incorporation assay”; outline: as §4
# CCRF-CEM [32] = assay: Induction of mitochondrial membrane potential loss in human CCRF-CEM cells assessed as cells with depolarized mitochondria (P2 gate) by measuring green fluorescence intensity at 1 time IC50 incubated for 24 hrs by JC-1 staining based flow cytometry (reference value: 2.1%)
# CCRF-CEM [33] = assay: Induction of mitochondrial membrane potential loss in human CCRF-CEM cells assessed as cells with depolarized mitochondria (P2 gate) by measuring green fluorescence intensity at 5 time IC50 incubated for 24 hrs by JC-1 staining based flow cytometry (reference value: 2.1%)
smiles,measurement,setting,value
CC(C)[C@@H]1CC[C@]2(C(=O)O)CC[C@]3(C)[C@H](CC[C@@H]4[C@@]5(C)CC6=C(C7C(=O)N(c8ccccc8)C(=O)C7C=C6C(F)(F)F)C(C)(C)[C@@H]5CC[C@]43C)[C@@H]12 (some centres undefined),IC50,CCRF-CEM [1],4.5 µM
same,IC50,CEM-DNR,> 50 µM
same,IC50,K562,30 µM
same,IC50,[2],> 50 µM
same,IC50,A549,18 µM
same,IC50,HCT-116,29 µM
same,IC50,HCT 116 TP53(-/-),28 µM
same,IC50,U2OS,4.8 µM
same,IC50 at 72 h,[3],25 µM
same,IC50 at 72 h,[4],28 µM
same,remaining at 0.25 h,[5],99.2%
same,remaining at 0.5 h,[6],102%
same,remaining at 1 h,[7],96.7%
same,remaining at 2 h,[8],89%
same,fraction unbound at 10 µM,[9],0.403
same,"Papp at 1 h, 10 µM",[10],0.05 ×10⁻⁶ cm/s
same,efflux ratio,[11],71.8
same,"recovery at 1 h, 10 µM",[12],86%
same,remaining at 0.25 h,[13],92%
same,remaining at 0.5 h,[14],92%
same,remaining at 1 h,[15],56%
same,Papp,[16],0.09 ×10⁻⁶ cm/s
same,efflux ratio,[17],63.5
same,recovery,[18],84.2%
same,Activity,CCRF-CEM [19],92.4%
same,Activity,CCRF-CEM [20],4.7%
same,Activity,CCRF-CEM [21],2.9%
same,Activity,CCRF-CEM [22],0%
same,Activity,CCRF-CEM [23],90.3%
same,Activity,CCRF-CEM [24],5.2%
same,Activity,CCRF-CEM [25],4.5%
same,Activity,CCRF-CEM [26],0%
same,Activity,CCRF-CEM [27],inactive
same,Activity,CCRF-CEM [28],Active
same,Activity,CCRF-CEM [29],Active
same,Activity,CCRF-CEM [30],Active
same,Activity,CCRF-CEM [31],Active
same,Activity,CCRF-CEM [32],2.2%
same,Activity,CCRF-CEM [33],6.7%
